This passage reports IC50 results from BindingDB's records for doi:10.1021/acs.jmedchem.7b00924 (University of Copenhagen, 2017).

The target of this assay is T1, Sodium- and chloride-dependent betaine transporter (Mus musculus, UniProt P31651).
T1 sequence (P31651 whole entry): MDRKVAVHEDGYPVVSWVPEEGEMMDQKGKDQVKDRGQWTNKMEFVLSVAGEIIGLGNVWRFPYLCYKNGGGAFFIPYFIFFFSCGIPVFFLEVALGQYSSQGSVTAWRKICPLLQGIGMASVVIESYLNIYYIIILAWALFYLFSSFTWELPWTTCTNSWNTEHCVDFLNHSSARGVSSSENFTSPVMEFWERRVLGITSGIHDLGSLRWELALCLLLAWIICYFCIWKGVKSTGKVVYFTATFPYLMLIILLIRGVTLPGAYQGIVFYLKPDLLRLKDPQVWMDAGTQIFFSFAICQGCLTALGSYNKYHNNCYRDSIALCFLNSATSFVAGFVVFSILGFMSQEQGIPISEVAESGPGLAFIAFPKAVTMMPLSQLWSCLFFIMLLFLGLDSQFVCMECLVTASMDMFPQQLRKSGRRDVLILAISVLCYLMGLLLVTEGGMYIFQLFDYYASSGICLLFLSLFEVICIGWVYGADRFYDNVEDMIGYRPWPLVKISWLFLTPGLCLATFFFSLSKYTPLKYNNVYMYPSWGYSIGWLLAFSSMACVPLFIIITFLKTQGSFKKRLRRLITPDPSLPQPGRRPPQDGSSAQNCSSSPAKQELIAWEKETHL
Briefly: Inhibition of mouse BGT1 expressed in HEK293 cells assessed as reduction in [3H]GABA uptake after 3 mins by scintillation counting method. The procedure, abridged:
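HEK293 lines stably expressing a single mouse GAT subtype, kept under blasticidin-S (5 µg/mL) selection. Cells were assayed about 24 h after plating with 30 nM [3H]GABA plus varying compound concentrations for 3 min at 37 °C in HBSS buffered with 20 mM HEPES (1 mM CaCl2, 1 mM MgCl2, pH 7.4). Cells were washed ice-cold and radioactivity counted. IC50 came from sigmoidal variable-slope fits.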

pIC50: −log10 of the molar value.

As for `O=C(NC1CCN(Cc2cccc(OC(F)(F)F)c2)CC1)c1ccc(Cl)cc1Cl`, the negative logarithm of the IC50 (pIC50) was 3.90.

The term pIC50 denotes the negative decadic logarithm of the IC50, by convention in mol/L.
